Assay: Toxicity liver stage against HepG2, at 10uM
Assay type: cell-based
Design: test concentration 10 uM, cell line HepG2-A16-CD81EGFP
Conditions: human, HepG2-A16-CD81EGFP cells; read-out: INHIBITION
Outline: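 Uninfected HepG2-A16-CD81EGFP cells, 3 × 10^3 per well, 1536-well, plated on prespotted compound at 10 μM final, parasite-free screening media added to match infected plates; puromycin 10 μM positive, DMSO 0.5% negative; run in parallel with 48 h PbLuc assay at 37 °C, 5% CO2; viability by CellTiter-Glo luminescence, normalized to controls.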

SMILES | cytotoxicity at 10 µM [%]
COc1cn(CC(N)=O)c(CSc2nc(C)cc(C)n2)cc1=O | -30.2
O=c1c(S(=O)(=O)N2CCCC2)cccn1Cc1ccc(F)cc1Cl | 12
COCC1CC2(CCN(C(=O)c3ccc(F)c(Cl)c3)CC2)CO1 (stereo not given) | -131
O=C(c1cc(Br)ccc1-n1cnnn1)N1CCCCC1 | -1.25
O=c1[nH]c2c(c(=O)n1C1CCCCC1)CCC2Nc1ccccn1 (stereo not given) | -8.02
CC1CCN(c2nc3ncc4c(c3c(=O)[nH]2)CC(C)(C)CC4=O)CC1 | 3.49
CCOC(=O)N1CCN(C(=O)c2sc(-c3ccncc3)nc2C)CC1 | -3.3
CNC(=O)c1cc(S(=O)(=O)C(C)C)cs1 | 5.08
COc1ccc(OC)c(C(C)Nc2ncnc3c2NC(=O)CN3)c1 (stereo not given) | 10.6
COc1cccc(CC(=O)N2CCC(c3ccn4nccc4n3)CC2)c1 | -3.79
Cc1nc(=O)c2ccccc2n1C1=CCN(CC(=O)NC(C)C)CC1 | -7.99
CC1(C(N)=O)CN(S(=O)(=O)c2cccc(F)c2)CCO1 (stereo not given) | 6.73
Cc1c[nH]nc1C1CN(c2cnccn2)CCO1 (stereo not given) | 4.34
Cc1nccc(C2CCCN(S(=O)(=O)N3CCOCC3)C2)n1 (stereo not given) | 6.08
Cc1cc(-c2nccs2)nc(C2CCN(Cc3ccccn3)CC2)n1 | 7.73
COCC(=O)N1CCC(C)(c2cc(O)[nH]n2)CC1 | -6.92
Cc1ncc(-c2ccncc2)c(C2CCN(C(=O)c3ccno3)CC2)n1 | 2.08
CNC(=O)C1(CCCc2cnccn2)CCN1CCc1ccccc1 (stereo not given) | -1.23
Cc1cc(C(=O)N(C)C)nc(C2(C)CCCN2c2ccccc2)n1 (stereo not given) | 4.89
O=C1NC2(CCN(CC(=O)N3CCOCC3)CC2)Nc2ccc(Br)cc21 | -0.445
CNc1cc(C2CN(C(=O)c3ccccc3)CCO2)nc(C)n1 (stereo not given) | 6.1
CNC(=O)c1c[nH]nc1C1CCCN1c1ncccn1 (stereo not given) | 10

SMILES | cytotoxicity at 10 µM [%]
CC(C)n1c(C2CCCN(Cc3ccnn3C)C2)nc2ccccc21 (stereo not given) | -0.0273
O=C(c1cccnc1)N1CCCC(c2cc(C(F)F)n3ncnc3n2)C1 (stereo not given) | 0.745
CC(C)C(C)NC(=O)c1cccn1Cc1cccnc1 (stereo not given) | -44
Cc1ccc(S(=O)(=O)Nc2ccc(-n3ccnc3C)nc2)cc1N(C)C | -3.78
Cc1noc(C(C)C)c1C(=O)NCC1CCCN1Cc1ccccc1 (stereo not given) | -4.45
Cc1[nH]ncc1CCCNC(=O)N1CCC(CC(N)=O)CC1 | 5.45
CSc1c[nH]nc1NS(=O)(=O)c1ccc(C)c(C)c1 | 1.79
CCC(c1ccc(F)cc1F)S(=O)(=O)CCO (stereo not given) | -137
CC(=O)N1CCCN(C(=O)NCC2(c3cccs3)CCCC2)CC1 | 3.23
CC(C)CC(CO)NS(=O)(=O)Cc1ccon1 (stereo not given) | -3.33
COc1ccc(Cl)c(NCC(=O)NCC(=O)N2CCCC2)c1 | -5.7
CCOc1ccc(NS(=O)(=O)c2cc(C)c(C(=O)O)s2)cc1F | -3.24
CC(C)C(=O)NCCC(=O)N1CCN(c2ccccn2)CC1 | -6.13
CCOc1cncc(N2CCCC2c2nnc3n2CCCCC3)n1 (stereo not given) | -5.93
O=C(NCCn1ccnc1)c1cncc(Br)c1 | 17.7
CC(=O)NCCC(=O)NCC1(c2c(F)cccc2F)CCCC1 | -2.75
CC(C)(C)CC(=O)Nc1ccc(S(C)(=O)=O)nc1 | -3.05
CC1CCCCN1S(=O)(=O)NCc1cccnc1OC1CCCC1 (stereo not given) | -89.8
CNC(=O)CCN1CCCC1c1ccccc1Br (stereo not given) | 15.3
Cc1cc(C(=O)N2CCC(N3CCNC3=O)CC2)nn1C(C)(C)C | 5.56
Cn1nnnc1SC1CCN(c2ccccc2Cl)C1=O (stereo not given) | 5.12
CCCN(CC(F)(F)F)C(=O)c1cc(F)cc2[nH]cnc12 | 3.19

SMILES | cytotoxicity at 10 µM [%]
N#Cc1ccc(CNc2cnn(CCN3CCOCC3)c2)cc1 | -5.75
CCNC(=O)CCC(=O)NC1(c2cccc(C(F)(F)F)c2)CCC1 | -39.8
CC(C1CC1)N(C)C(=O)c1cnc(-c2ccc3c(c2)OCO3)s1 (stereo not given) | -7.06
O=C(Cc1ccccn1)N1C[C@H]2CN(Cc3ccccn3)C[C@H]2C1 | -108
CS(=O)(=O)N1CCOCC2(CCN(c3cnccn3)CC2)C1 | -107
CN(C)C(=O)C1CCC2(CCN(C(=O)Nc3ccccc3)CC2)O1 (stereo not given) | -106
CN(C)C(=O)c1cnc2n1CCN(Cc1ccncc1)C2 | -69.4
CNC(=O)[C@@]12CCO[C@@H]1CCN(Cc1c(C)noc1C)C2 | -70.5
Cc1ccc(C(=O)N2C[C@@H]3COC[C@]3(COc3cccnc3)C2)cn1 | -3.91
CCO[C@H]1CO[C@@]2(CCCN(S(=O)(=O)c3ccccc3)C2)C1 | 4.42
COCCn1ccnc1CN1CCc2[nH]cnc2C1c1ccccn1 (stereo not given) | -3.3
CNCc1cn(CC2CCN(CC(C)(C)CN3CCCC3)CC2)nn1 | -1.58
CCCn1cc(S(=O)(=O)N[C@H]2CN(C(C)=O)C[C@@H]2C2CC2)cn1 | -1.48
Cc1ccnc(N2CCN(C[C@]3(O)CCCN4CCCC[C@@H]43)CC2)c1 | 3.78
Cc1cc2ccccc2n1CCC(=O)N1CCCCC1CCO (stereo not given) | 10.4
Cc1ocnc1C(=O)N(Cc1cccnc1)C[C@@H]1CCC(=O)N1 | 8.83
CC(C)OC(=O)N1CCCCC1CCn1cccn1 (stereo not given) | -1.17
CN1CCN(Cc2ccc(-c3ccc(C(N)=O)cc3)nc2)CC1 | 5.58
CCO[C@H]1CN(C)C[C@@H]1NC(=O)c1cc(C)nc2c(C)cccc12 | 3.28
Cc1cc(C)n(C2CCN(C(=O)c3cn4ccsc4n3)C2)n1 (stereo not given) | 6.59
Cc1ccc(C(=O)N2CCC(=O)N(CC3CC3)C(C(C)C)C2)c(=O)[nH]1 (stereo not given) | -15
CCN(C)S(=O)(=O)NCC1CCN(Cc2ccccc2C)CC1 | -4.93

SMILES | cytotoxicity at 10 µM [%]
COc1cccc([C@@H]2CCN(Cc3[nH]nc(C)c3Cl)C[C@H]2O)c1 | -3.26
CC(C)(O)c1cn(C2CCN(C(=O)CCc3ccncc3)CC2)nn1 | -5.32
Cc1cnccc1NCCNC(=O)C1CCCN(Cc2ccco2)C1 (stereo not given) | -7.67
CCCc1nc(C(=O)NCCCn2nnc3ccccc32)cs1 | -14
CN1CC[C@H]2CN(C(=O)c3ccc4sc5c(c4c3)CCNC5=O)C[C@H]21 | -0.193
CC(CNc1nccc(C(C)C)n1)Oc1cccnc1 (stereo not given) | 4.34
CNCc1n[nH]c(=O)n1CC1CCCCC1 | -46.5
COc1ncccc1-c1ncccc1NC(=O)C(C)C | 3.78
Cc1cccnc1CN1CCN(C(=O)CCn2ccc(=O)[nH]c2=O)CC1 | 1.99
COCCN1CC2(CCCN(Cc3cc(=O)c(OC)co3)C2)CCC1=O (stereo not given) | -40
C[C@@H]1CN(C(=O)C2(Cn3cccn3)CC2)CC[C@@]1(O)C1CC1 | -2.6
CCc1ncc(C(=O)N2CC(Oc3ccccc3Cl)C2)cn1 | 45.7
O=C(N[C@@H]1CCN(c2nc3ccccc3o2)C[C@H]1O)c1cnccn1 | 3.52
CCc1cccc(OC2CN(C(=O)[C@@H](N)CCSC)C2)c1 | 0.684
Cc1cccc(CN2CCCC(O)(CNCc3ncccc3C)C2=O)c1 (stereo not given) | -7.4
CCC(C(=O)N(C)CCC1=CCN(C)CC1)c1ccccc1 (stereo not given) | -10.9
CN1CCC2(CC1)CN(C(=O)c1onc3ccccc13)CCCN2C | 8.31
COc1ccc(CC(=O)N2CC[C@H](CO)[C@H](O)C2)c(OC)c1 | -0.392
COc1ccc(CN2CCCC(Nc3cccc(F)c3)C2)cc1O (stereo not given) | 5.76
c1cc2c(cc1CN(Cc1nc(C3CC3)no1)C1CCCC1)OCO2 | -10.6
c1ccc(Cc2nnc(CN3CCCC3Cn3cccn3)o2)cc1 (stereo not given) | -11.7
COc1c(CNCc2ccccc2Cn2ccnc2)c(C)nn1C | -9.2

SMILES | cytotoxicity at 10 µM [%]
CC(C)(C)n1cc(C(=O)N2CCN(Cc3ccncc3)CC2)cn1 | -12.8
Cc1cc(C(=O)NCC(c2ccsc2)N(C)C)no1 (stereo not given) | -18.3
CN(C)c1cc(CNC(=O)c2cccc(F)c2)ccn1 | -13.5
NC(=O)NC(=O)CN1CCN(c2nccs2)CC1 | -17.9
c1ccc(CN2CCCC(Cn3cncn3)C2)nc1 (stereo not given) | -9.93
Cc1ncsc1C(=O)NCCNc1ncccc1C#N | -21.5
Cc1cccc2[nH]cc(CC(=O)N3CCC(Nc4cccnn4)CC3)c12 | -8.45
CCc1ccc(CNC(=O)N2CCN(Cc3cc(C)no3)CC2)s1 | 1.45
CCc1ncc(CN(C)C(=O)Nc2cccnc2N2CCCC2)s1 | -8.43
Cn1ncc2c(=O)[nH]c(CN3CCCC3Cc3ccccc3)nc21 (stereo not given) | -6.56
CC(C)c1ncncc1C(=O)N1CCCN(Cc2cccs2)CC1 | -7.42
O=C(NCc1cc[nH]n1)NCC(c1ccc(F)cc1)N1CCOCC1 (stereo not given) | -7.77
Cc1nc(-c2ccc(CO)cc2)cc(C2CCNCC2)n1 | 12.3
Cn1ccc(C(=O)N2C[C@@H]3CCN(c4cnccn4)C[C@@H]3C2)n1 | -106
CN(C)C(=O)CO[C@H]1CO[C@@]2(CCN(Cc3ccsc3)C2)C1 | -111
N#Cc1ccc(C(=O)N2CC[C@H]3[C@@H]2CCC(=O)N3c2cccnc2)cc1 | 1.77
Cc1ccc2c(c1)CN(C(=O)c1ccccc1F)C(CN(C)C)CO2 (stereo not given) | 4.66
Cc1cc(CN2CC[C@H]3C(=O)N(c4ccsc4)CCO[C@H]3C2)no1 | -69.2
COCCN1C(=O)CC(c2cccnc2)C12CCN(C(=O)C1CC1)CC2 (stereo not given) | -104
O=C(c1ccco1)N1CC[C@@H](N2CCOCC2)[C@@H]1Cc1ccncc1 | -78.2
CC(C)N1CCc2c(CNC(=O)c3nccn3C)cncc2C1 | -106
CC(C)NC(=O)[C@H]1C[C@H]2CN(C(=O)NC(C)C)C[C@@H]1O2 | -105

From ChEMBL document CHEMBL4513216, “Probing the Open Global Health Chemical Diversity Library for Multistage-Active Starting Points for Next-Generation Antimalarials” (ACS Infect Dis, 2020)
